# Activity calls are given as the source filed them. The calls are words filed in the database; no cut-off is given here.
# Columns and labels:
# [1] = target: P2Y purinoceptor 6 (Rattus norvegicus) (UniProt Q63371); experiment: Effect on P2Y6 receptor-mediated cell motility in Wistar rat microglia at 100 uM by chemotaxis assay
# How it was run: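 Chemotaxis of cultured primary rat microglia toward agonist (100 μM) assessed in a Dunn chemotaxis chamber.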
# [2] = target: P2Y purinoceptor 6 (Rattus norvegicus) (UniProt Q63371); experiment: Effect on P2Y6 receptor-mediated cell motility in Wistar rat microglia assessed as formation of lamellipodia-like membrane ruffles at 10 uM after 5 mins
# How it was run: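 Cultured primary rat microglia stimulated 5 min with agonist, then fixed, permeabilized and phalloidin-stained; lamellipodia-like membrane ruffles scored by microscopy.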
# Microglia [3] = experiment: Reversal of drug-induced phagocytosis in Wistar rat microglia at 100 uM in presence of staurosporine; format: functional, cell-based
# How it was run: (§1)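 Rat primary cultured microglia stimulated with 100 μM UDP, with or without reactive blue 2 (30–100 μM), suramin (300 μM), MRS2578 (0.01–3 μM), thapsigargin (1 μM), staurosporine (5 μM) or U73122 (10 μM). Uptake of fluorescent latex microspheres during the 20-min incubation is quantified by FACS. Values are means ± s.e.m.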
# [4] = target: P2Y purinoceptor 6 (Rattus norvegicus) (UniProt Q63371); experiment: Agonist activity at P2Y6 receptor in Wistar rat microglia assessed as increase in intracellular calcium concentration by ratiometric fura-2 fluorescence method; format: functional, cell-based
# How it was run: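 Rat primary cultured microglia loaded with Fura-2. The rise in [Ca2+]i is read as the change in the 340/380 nm fluorescence ratio. UDP is applied over a concentration range, and the fraction of responding cells is also scored.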
# [5] = target: P2Y purinoceptor 6 (Rattus norvegicus) (UniProt Q63371); experiment: Effect on P2Y6 receptor-mediated cell motility in Wistar rat microglia assessed as formation of lamellipodia-like membrane ruffles at 100 uM after 5 mins
# How it was run: (§2)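 Rat primary cultured microglia stimulated for 5 min with 100 μM UDP or 10 μM ATP, then fixed, permeabilized and stained with phalloidin. Membrane ruffles and other actin structures are assessed by microscopy.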
# Microglia [6] = experiment: Effect on formation of F-actin aggregation in Wistar rat microglia at 100 uM after 5 mins; format: functional, cell-based; how it was run: as §2
# Microglia [7] = experiment: Reversal of drug-induced phagocytosis in Wistar rat microglia at 100 uM in presence of MRS2578; format: functional; how it was run: as §1
# [8] = target: P2Y purinoceptor 6 (Rattus norvegicus) (UniProt Q63371); experiment: Activity at P2Y6 receptor in Wistar rat microglia assessed as inhibition of intracellular calcium concentration at 100 uM after 300 secs by ratiometric fura-2 fluorescence method in presence of U73122; format: functional, cell-based
# How it was run: (§3)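 Cultured rat primary microglia. Intracellular Ca2+ measured as the change in the 340/380 nm Fura-2 fluorescence ratio after stimulation with 100 μM UDP, alone or with inhibitors. The maximal UDP-alone response is the control, and responses are expressed as percent of control. Values are means ± s.e.m. of 24–36 cells from at least three independent experiments.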
# Microglia [9] = experiment: Reversal of drug-induced phagocytosis in Wistar rat microglia at 100 uM in presence of U73122; format: functional, cell-based; how it was run: as §1
# Microglia [10] = experiment: Effect on formation of phagosome-like vacuoles in Wistar rat microglia at 100 uM after 5 mins; format: functional, cell-based; how it was run: as §2
# Microglia [11] = experiment: Induction of phagocytosis in Wistar rat microglia assessed as uptake of microspheres after 20 mins by FACS; format: functional, cell-based
# How it was run: (§4)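 Rat primary cultured microglia incubated with agonist for 20 min, with UDP tested at 5–1,000 μM, in the presence of fluorescent latex microspheres. Bead uptake is quantified by FACS, and results are expressed relative to uptake with 100 μM UDP alone. Values are means ± s.e.m. of about three or four experiments.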
# [12] = target: P2Y purinoceptor 6 (Rattus norvegicus) (UniProt Q63371); experiment: Activity at P2Y6 receptor in Wistar rat microglia assessed as inhibition of intracellular calcium concentration at 100 uM in presence of suramin by ratiometric fura-2 fluorescence method; format: functional, cell-based; how it was run: as §3
# Microglia [13] = experiment: Reversal of drug-induced of phagocytosis in Wistar rat microglia at 100 uM in presence of reactive blue 2; format: functional; how it was run: as §1
# [14] = target: P2Y purinoceptor 6 (Rattus norvegicus) (UniProt Q63371); experiment: Activity at P2Y6 receptor in Wistar rat microglia assessed as inhibition of intracellular calcium concentration at 100 uM by ratiometric fura-2 fluorescence method in presence of reactive blue 2; format: functional, cell-based; how it was run: as §3
# [15] = target: T1, Cysteinyl leukotriene receptor 1 (Rattus norvegicus) (UniProt Q924T8); experiment: Agonist activity at CysLT1 receptor in Wistar rat microglia assessed as increase in intracellular calcium concentration at 30 uM by ratiometric fura-2 fluorescence method; format: functional, cell-based
# T1 sequence (whole entry): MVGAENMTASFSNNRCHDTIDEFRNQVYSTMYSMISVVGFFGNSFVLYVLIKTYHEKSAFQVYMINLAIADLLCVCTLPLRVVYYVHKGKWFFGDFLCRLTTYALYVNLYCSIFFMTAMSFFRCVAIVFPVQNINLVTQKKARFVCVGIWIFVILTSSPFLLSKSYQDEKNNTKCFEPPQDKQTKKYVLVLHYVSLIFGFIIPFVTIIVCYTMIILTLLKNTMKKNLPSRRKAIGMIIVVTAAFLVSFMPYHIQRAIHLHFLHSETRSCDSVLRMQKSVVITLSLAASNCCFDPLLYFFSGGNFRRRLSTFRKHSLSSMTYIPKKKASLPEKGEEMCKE
# [16] = target: P2Y purinoceptor 6 (Rattus norvegicus) (UniProt Q63371); experiment: Activity at P2Y6 receptor in Wistar rat microglia assessed as inhibition of intracellular calcium concentration at 100 uM after 600 secs by ratiometric fura-2 fluorescence method in presence of thapsigargin; format: functional, cell-based; how it was run: as §3
# Microglia [17] = experiment: Effect on formation of filopodia-like protrusions in Wistar rat microglia at 100 uM after 5 mins; format: functional, cell-based; how it was run: as §2
# Microglia [18] = experiment: Reversal of drug-induced of phagocytosis in Wistar rat microglia at 100 uM in presence of suramin; format: functional; how it was run: as §1
# Microglia [19] = experiment: Effect on formation of phagocytotic cup in Wistar rat microglia at 100 uM after 5 mins; format: functional, cell-based; how it was run: as §2
# Microglia [20] = experiment: Reversal of drug-induced phagocytosis in Wistar rat microglia at 100 uM in presence of thapsigargin; format: functional, cell-based; how it was run: as §1
# [21] = target: P2Y purinoceptor 6 (Rattus norvegicus) (UniProt Q63371); experiment: Activity at P2Y6 receptor in Wistar rat microglia assessed as inhibition of intracellular calcium concentration at 100 uM by ratiometric fura-2 fluorescence method in presence of MRS2578; format: functional, cell-based; how it was run: as §3
# [22] = target: P2Y purinoceptor 6 (Rattus norvegicus) (UniProt Q63371); experiment: Activity at P2Y6 receptor in Wistar rat microglia assessed as inhibition of intracellular calcium concentration at 100 uM after 600 secs by ratiometric fura-2 fluorescence method in presence of xestospongin C; format: functional, cell-based; how it was run: as §3
# Hippocampus [23] = experiment: Upregulation of P2Y6 receptor mRNA signals in Wistar rat hippocampal CA3 region assessed as increase in number of microglia by in situ hybridization after 3 days; format: functional, tissue-based
# How it was run: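 Rats given 10 mg kg⁻¹ i.p.; 3 days later hippocampal sections probed by in situ hybridization with P2Y₆ antisense RNA probe, then stained with anti-Iba1 to identify microglia bearing receptor mRNA in CA3.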
# Microglia [24] = experiment: Reversal of increase drug-induced phagocytosis in Wistar rat microglia assessed as uptake of microspheres by FACS in presence of MRS2578; format: functional, cell-based
# How it was run: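 Microglia incubated 20 min with supernatant from hippocampal neurons treated ±100 μM kainate for 1 h, with or without 1 μM antagonist; fluorescent latex bead uptake measured by flow cytometry; at least four independent experiments.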
# Hippocampus [25] = experiment: Induction of phagocytosis in Wistar rat hippocampal CA3 region assessed as increase in number of microglia at 10 mg/kg, ip; format: functional, organism-based; design: dose 10 mg/kg
# How it was run: (§5)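 Rats given 10 mg kg⁻¹ i.p.; fluorescent microspheres injected into hippocampal CA3, antagonist injected into CA3 (antisense/mismatch oligonucleotide into third ventricle); microspheres taken up or attached by anti-Iba1-stained microglia counted by confocal microscopy; ANOVA with Scheffe test.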
# Rattus norvegicus = experiment: Increase in P2Y6 receptor protein expression in Wistar rat brain at 10 mg/kg, ip after 72 hrs by Western blotting; format: functional, organism-based; design: dose 10 mg/kg
# How it was run: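 Rats given 10 mg kg⁻¹ i.p. (saline-injected controls); brains removed 72 h later and hippocampal P2Y₆ receptor protein quantified by western blot; 8 control and 7 treated experiments.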
# Microglia [26] = experiment: Increase in phagocytosis in Wistar rat microglia assessed as uptake of microspheres by FACS; format: functional, cell-based
# How it was run: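 Cultured primary rat microglia incubated 20 min with fluorescent latex beads plus agonist (5–1,000 μM); bead uptake quantified by flow cytometry; three experiments.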
# Hippocampus [27] = experiment: Induction of neuronal loss in Wistar rat hippocampal CA3 region assessed as increase in number of microglia by immunohistochemical analysis; format: functional, tissue-based
# How it was run: (§6)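 Rats given 10 mg kg⁻¹ i.p.; 72 h later hippocampal sections double-stained with anti-NeuN (neurons) and anti-Iba1 (microglia) to assess CA1 and CA3 neuronal loss and microglial number.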
# Hippocampus [28] = experiment: Induction of neuronal loss in Wistar rat hippocampal CA1 region assessed as increase in number of microglia by immunohistochemical analysis; format: functional, tissue-based; how it was run: as §6
# Astrocyte = experiment: Increase in P2Y6 receptor protein expression in Wistar rat astrocytes; format: functional, cell-based
# How it was run: (§7)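 Rats given 10 mg kg⁻¹ i.p.; brain sections immunostained for P2Y₆ receptor and co-stained for microglia (OX42), astrocytes (GFAP) or neurons (NeuN) to assess colocalization.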
# Neuron [29] = experiment: Induction of neuronal loss in Wistar rat neurons at 10 mg/kg, ip after 2-3 days; format: functional, organism-based; design: dose 10 mg/kg
# Neuron [30] = experiment: Increase in UTP level in Wistar rat hippocampal neuron at 10 mg/kg, ip by microdialysis; format: functional, organism-based; design: dose 10 mg/kg; settings: Hippocampus, TDE = time-dependent effect
# Neuron [31] = experiment: Increase in UTP level in Wistar rat hippocampal neuron at 100 uM after 1 hr by HPLC in presence of ARL67156
# Microglia [32] = experiment: Increase in P2Y6 receptor protein expression in Wistar rat microglia; format: functional, cell-based; how it was run: as §7
# Neuron [33] = experiment: Increase in P2Y6 receptor protein expression in Wistar rat neurons; format: functional, cell-based; how it was run: as §7
# Hippocampus [34] = experiment: Reversal of drug-induced phagocytosis in Wistar rat hippocampal CA3 region assessed as increase in number of microglia at 10 mg/kg, ip in presence of MRS2578; format: functional, organism-based; design: dose 10 mg/kg; how it was run: as §5
# [35] = Induction of phagocytosis in Wistar rat microglia assessed as uptake of microspheres at 100 uM after 20 mins by FACS; format: functional; how it was run: as §4
# Chain of P2Y purinoceptor 6 (Rattus norvegicus) (Q63371 whole entry): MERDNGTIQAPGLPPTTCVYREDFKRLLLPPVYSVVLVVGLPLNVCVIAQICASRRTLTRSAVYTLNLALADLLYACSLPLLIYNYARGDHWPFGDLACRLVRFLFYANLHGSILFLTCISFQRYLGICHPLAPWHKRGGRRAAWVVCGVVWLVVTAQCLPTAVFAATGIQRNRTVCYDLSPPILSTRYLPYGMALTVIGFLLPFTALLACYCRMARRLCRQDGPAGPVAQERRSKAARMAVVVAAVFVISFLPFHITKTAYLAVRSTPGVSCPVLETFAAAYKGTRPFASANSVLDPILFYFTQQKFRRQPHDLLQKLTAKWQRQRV
smiles,measurement,setting,value
Nc1ncnc2c1ncn2[C@@H]1O[C@H](COP(=O)(O)OP(=O)(O)OP(=O)(O)O)[C@@H](O)[C@H]1O,Activity,[1],Active
same,Activity,[2],Active
O=c1ccn([C@@H]2O[C@H](COP(=O)(O)OP(=O)(O)O)[C@@H](O)[C@H]2O)c(=O)[nH]1,Activity,Microglia [3],Active
same,Activity,[4],Dose-dependent effect
same,Activity,[1],inactive
same,Activity,[5],inactive
same,Activity,Microglia [6],Active
same,Activity,Microglia [7],Active
same,Activity,[8],Active
same,Activity,Microglia [9],Active
same,Activity,Microglia [10],Active
same,Activity,Microglia [11],Dose-dependent effect
same,Activity,[12],Active
same,Activity,Microglia [13],Active
same,Activity,[14],Active
same,Activity,[15],Active
same,Activity,[16],Active
same,Activity,Microglia [17],Active
same,Activity,Microglia [18],Active
same,Activity,Microglia [19],Active
same,Activity,Microglia [20],Active
same,Activity,[21],Active
same,Activity,[22],Active
C=C(C)[C@H]1CN[C@H](C(=O)O)[C@H]1CC(=O)O [KAINIC ACID],Activity,Hippocampus [23],Active
same,Activity,Microglia [24],Active
same,Activity,Hippocampus [25],Active
same,Activity,Rattus norvegicus,Active
same,Activity,Microglia [26],Active
same,Activity,Hippocampus [27],Active
same,Activity,Hippocampus [28],Active
same,Activity,Astrocyte,inactive
same,Activity,Neuron [29],Active
same,Activity,Neuron [30],tde
same,Activity,Neuron [31],10.5 µM
same,Activity,Microglia [32],Active
same,Activity,Neuron [33],inactive
same,Activity,Hippocampus [34],Active
Nc1ncnc2c1ncn2[C@@H]1O[C@H](COP(=O)(O)OP(=O)(O)O)[C@@H](O)[C@H]1O [ADENOSINE DIPHOSPHATE],Activity,[35],0.3%
Nc1nc2c(ncn2[C@@H]2O[C@H](COP(=O)(O)OP(=O)(O)O)[C@@H](O)[C@H]2O)c(=O)[nH]1,Activity,[35],49.7%

# Source: ChEMBL document CHEMBL1147977, “UDP acting at P2Y6 receptors is a mediator of microglial phagocytosis” (2007)
